Each structure is given as a SMILES string.

These results are taken from ChEMBL document CHEMBL1759937, “Pyridinesulfonylureas and pyridinesulfonamides as selective bombesin receptor subtype-3 (BRS-3) agonists” (Bioorg Med Chem Lett, 2011).

Test [1] addresses T1, Bombesin receptor subtype-3 (Homo sapiens, UniProt P32247).
T1 sequence (P32247 whole entry): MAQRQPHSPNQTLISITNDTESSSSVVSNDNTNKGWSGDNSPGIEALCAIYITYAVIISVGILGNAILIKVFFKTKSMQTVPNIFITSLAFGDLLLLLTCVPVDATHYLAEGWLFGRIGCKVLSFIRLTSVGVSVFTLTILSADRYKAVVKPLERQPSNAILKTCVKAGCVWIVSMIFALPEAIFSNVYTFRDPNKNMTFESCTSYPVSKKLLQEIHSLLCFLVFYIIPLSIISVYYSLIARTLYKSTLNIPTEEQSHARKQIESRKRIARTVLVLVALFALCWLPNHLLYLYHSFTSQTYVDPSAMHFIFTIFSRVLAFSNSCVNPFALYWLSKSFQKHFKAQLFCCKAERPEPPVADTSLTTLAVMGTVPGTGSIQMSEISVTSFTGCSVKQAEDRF
Put plainly: Binding affinity to human BRS3.

Test [2] has as its target T2, Bombesin receptor subtype-3 (Mus musculus, UniProt O54798).
T2 sequence (O54798 whole entry): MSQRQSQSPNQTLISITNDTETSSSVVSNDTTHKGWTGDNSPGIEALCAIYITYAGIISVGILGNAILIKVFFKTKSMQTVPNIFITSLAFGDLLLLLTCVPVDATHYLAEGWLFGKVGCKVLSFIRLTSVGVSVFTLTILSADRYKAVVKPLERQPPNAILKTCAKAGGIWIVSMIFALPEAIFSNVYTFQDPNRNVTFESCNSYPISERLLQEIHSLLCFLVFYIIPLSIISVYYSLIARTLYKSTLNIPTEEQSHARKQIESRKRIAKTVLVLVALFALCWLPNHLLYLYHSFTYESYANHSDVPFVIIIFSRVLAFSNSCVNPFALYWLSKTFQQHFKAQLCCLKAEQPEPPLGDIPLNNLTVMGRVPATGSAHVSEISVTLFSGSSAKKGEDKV
Put plainly: Agonist activity at mouse BRS3 by functional assay. Put shortly:
(§1)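 HEK293AEQ cells expressing mouse BRS-3; bioluminescence read against log molar compound concentration. EC50 taken as the inflection point of the sigmoidal curve and normalized to the EC50 of an internal standard. Values under 2 µM with standard errors are means of at least three experiments; duplicate data are reported individually.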

The target of test [3] is T1, Bombesin receptor subtype-3. Put plainly: Agonist activity at human BRS3 by functional assay.
Test [4] deals with T3, Bombesin receptor subtype-3 (Mus musculus) (UniProt O54798).
T3 sequence (whole entry): T2 sequence (O54798 whole entry)
Put plainly: Agonist activity at mouse BRS3 by functional assay relative to control. Summed up: as §1

In the case of `CC(C)(C)NC(=O)NS(=O)(=O)c1cnccc1N[C@H]1C[C@H]2CC[C@@H]1C2` (racemic), the IC50 in test [1] turned out to be 230 nM. Moreover, the EC50 turned out to be 49 nM in test [2] and 160 nM in test [3]. For the same compound, the Activity in test [4] came out at 91%.

For the compound `CC(C)(C)CC(=O)NS(=O)(=O)c1cnccc1N[C@@H]1C[C@H]2CC[C@@H]1C2` (racemic), the IC50 in test [1] was > 10000 nM. Besides, the EC50 in test [2] was determined as 4900 nM; in test [3] it was 8300 nM. In test [4], this compound had an Activity of 61%.

For the compound `CC(C)(C)c1csc(NS(=O)(=O)c2cnccc2N[C@@H]2C[C@H]3CC[C@@H]2C3)n1` (racemic), the IC50 in test [1] was found to be 2500 nM. Further, the EC50 in test [2] turned out to be 200 nM; in test [3], 2100 nM. The Activity in test [4] is 81%.

In test [1], `O=S(=O)(Nc1nnc(C2CCC2)[nH]1)c1cnccc1N[C@@H]1C[C@H]2CC[C@@H]1C2` (racemic) displayed an IC50 of 290 nM. In addition, the figures for the EC50 in test [2] and in test [3] were 170 nM and 1200 nM, respectively.

`CC(C)(C)NC(=O)NS(=O)(=O)c1cnccc1N[C@H]1C[C@@H]2CC[C@H]1C2` registered an IC50 in test [1] of 630 nM. For the same compound, the EC50 in test [2] came out at 110 nM; in test [3], 720 nM. The compound further displayed an Activity in test [4] of 93%.

`O=S(=O)(Nc1nc(C2CCC2)n[nH]1)c1cnccc1N[C@@H]1C[C@H]2CC[C@@H]1C2` (racemic): in test [4], the Activity worked out at 84%.

In the case of `CC(C)(C)OC(=O)NS(=O)(=O)c1cnccc1N[C@@H]1C[C@H]2CC[C@@H]1C2` (racemic), in test [1], the IC50 is > 10000 nM. The values for the EC50 in test [2] and in test [3] were 590 nM and 8200 nM, respectively. This compound also displayed an Activity in test [4] of 89%.

With `CC(C)(C)CC(C)(C)NC(=O)NS(=O)(=O)c1cnccc1N[C@@H]1C[C@H]2CC[C@@H]1C2` (racemic), the IC50 in test [1] worked out at 530 nM. Moreover, the EC50 in test [2] was 100 nM; in test [3], 350 nM. Also, in test [4], the Activity is 102%.

For `CN(C(=O)NS(=O)(=O)c1cnccc1N[C@@H]1C[C@H]2CC[C@@H]1C2)C(C)(C)C` (racemic), the IC50 in test [1] was determined as 650 nM. In addition, the EC50 in test [2] amounted to 180 nM; in test [3] it was 640 nM. In test [4], this compound gave an Activity of 96%.

For `CC(C)(C)NC(=O)NS(=O)(=O)c1cnccc1NC1CCCCC1`, the IC50 in test [1] came out at 400 nM. Moreover, the EC50 was found to be 260 nM in test [2] and 450 nM in test [3]. The compound further had an Activity in test [4] of 90%.

In the case of `CC(C)(C)NC(=O)NS(=O)(=O)c1ccccc1N[C@@H]1C[C@H]2CC[C@@H]1C2` (racemic), in test [1], the IC50 is 6200 nM. Moreover, the EC50 stood at 340 nM in test [2] and 6400 nM in test [3]. Further, in test [4], the Activity was 91%.

In turn, `O=S(=O)(Nc1nc(C2CCC2)n[nH]1)c1cnccc1NC1CC2CCC1C2` (single isomer, unassigned; faster eluting) [listing 1 of 2 here] showed an IC50 in test [1] of 68 nM. In addition, the figures for the EC50 in test [2] and in test [3] were 51 nM and 380 nM, respectively.

In turn, `CC(C)(C)NC(=O)NS(=O)(=O)c1cnccc1N[C@@H]1C[C@H]2CC[C@]1(C)C2(C)C` showed an IC50 in test [1] of 660 nM. For the same compound, the figures for the EC50 in test [2] and in test [3] were 90 nM and 1700 nM, respectively. The same compound came in with an Activity in test [4] of 88%.

Compound `O=S(=O)(Nc1nc(C2CCC2)n[nH]1)c1cnccc1NC1CC2CCC1C2` (single isomer, unassigned) [listing 1 of 2 here] showed an IC50 in test [1] of 310 nM. Moreover, the figures for the EC50 in test [2] and in test [3] were 190 nM and 1700 nM, respectively.

On to `CC(C)NC(=O)NS(=O)(=O)c1cnccc1N[C@@H]1C[C@H]2CC[C@@H]1C2` (racemic), for which the IC50 in test [1] came to 510 nM. Moreover, the figures for the EC50 in test [2] and in test [3] were 86 nM and 440 nM, respectively. The Activity in test [4] came to 88%.

In the case of `CC(C)(C)NC(=N)NS(=O)(=O)c1cnccc1N[C@@H]1C[C@H]2CC[C@@H]1C2` (racemic), the IC50 in test [1] is 9700 nM. Moreover, the results for the EC50 in test [2] and in test [3] were 7000 nM and > 10000 nM, respectively. In test [4], this compound displayed an Activity of 13%.

With `O=S(=O)(Nc1nc(C2CCC2)n[nH]1)c1cnccc1NC1CC2CCC1C2` (single isomer, unassigned; faster eluting) [listing 2 of 2 here], the Activity in test [4] came to 87%.

On to `CC(C)(C)NC(=O)NS(=O)(=O)c1cnccc1N[C@H]1CN2CCC1CC2`, for which the IC50 in test [1] is > 10000 nM. Further, the EC50 in test [2] and in test [3] was > 10000 nM throughout. The same compound displayed an Activity in test [4] of 0%.

`CC(C)(C)NC(=O)NS(=O)(=O)c1cnccc1NC(C)(C)c1ccccc1` returned an IC50 in test [1] of 3000 nM. Moreover, the EC50 stood at 4300 nM in test [2] and 8100 nM in test [3]. The same compound registered an Activity in test [4] of 43%.

Take `O=C(NC12CC3CC(CC(C3)C1)C2)NS(=O)(=O)c1cnccc1N[C@@H]1C[C@H]2CC[C@@H]1C2` (mixture of isomers): the IC50 in test [1] was found to be 310 nM. The EC50 in test [2] worked out at 39 nM; in test [3], 220 nM. The same compound yielded an Activity in test [4] of 55%.

In the case of `CN(C(=O)NC(C)(C)C)S(=O)(=O)c1cnccc1N[C@@H]1C[C@H]2CC[C@@H]1C2` (racemic), the IC50 in test [1] is 6700 nM. Further, the values for the EC50 in test [2] and in test [3] were 6500 nM and 8300 nM, respectively. In addition, in test [4], the Activity came to 49%.

`CCC(C)(C)NC(=O)NS(=O)(=O)c1cnccc1N[C@@H]1C[C@H]2CC[C@@H]1C2` (racemic): the IC50 in test [1] turned out to be 75 nM. Moreover, the results for the EC50 in test [2] and in test [3] were 13 nM and 51 nM, respectively. The compound further displayed an Activity in test [4] of 108%.

Turning to `CC(C)(C)NC(=O)NS(=O)(=O)c1cnccc1O[C@@H]1C[C@H]2CC[C@@H]1C2` (racemic), the IC50 in test [1] worked out at 990 nM. The EC50 was found to be 320 nM in test [2] and 1200 nM in test [3]. In test [4], this compound had an Activity of 92%.

The compound `CC(C)c1n[nH]c(NS(=O)(=O)c2cnccc2N[C@@H]2C[C@H]3CC[C@@H]2C3)n1` (racemic) returned an IC50 in test [1] of 770 nM. Besides, the EC50 came to 410 nM in test [2] and 4000 nM in test [3]. This compound also showed an Activity in test [4] of 72%.

In test [1], `CC(C)(C)NC(=O)NS(=O)(=O)c1cnccc1N[C@@H]1C[C@H]2CC[C@@H]1C2` (racemic) [listing 1 of 2 here] returned an IC50 of 100 nM. The EC50 in test [2] stood at 28 nM; in test [3], 81 nM.

`CC(C)(C)NC(=O)NS(=O)(=O)c1cnccc1N[C@@H]1C[C@H]2CC[C@@H]1C2` [listing 1 of 2 here] came in with an IC50 in test [1] of 68 nM. The EC50 turned out to be 21 nM in test [2] and 55 nM in test [3].

`CC(C)(C)NC(=O)NS(=O)(=O)c1cnccc1NN1CCCC1`: the IC50 in test [1] was > 10000 nM. The EC50 in test [2] and in test [3] was > 10000 nM throughout. Further, in test [4], the Activity was found to be 5%.

Consider `CC(C)(C)NC(=O)NS(=O)(=O)c1cnccc1O[C@@H]1C[C@@H]2CC[C@H]1C2`, for which the IC50 in test [1] was 880 nM. In addition, the figures for the EC50 in test [2] and in test [3] were 320 nM and 1600 nM, respectively. The Activity in test [4] stood at 77%.

In turn, `CC(C)(C)NC(=O)NS(=O)(=O)c1cnccc1NC1CCc2ccccc21` (racemic) showed an IC50 in test [1] of 3800 nM. The figures for the EC50 in test [2] and in test [3] were 1300 nM and 6800 nM, respectively. This compound showed an Activity in test [4] of 63%.

The compound `O=S(=O)(Nc1nc(C2CCC2)n[nH]1)c1cnccc1NC1CC2CCC1C2` (single isomer, unassigned) [listing 2 of 2 here] registered an Activity in test [4] of 88%.

Compound `CC(C)(C)NC(=O)NS(=O)(=O)c1cnccc1N[C@@H]1C[C@H]2CC[C@@H]1C2` [listing 2 of 2 here] showed an Activity in test [4] of 100%.

As for `CC(C)(C)NC(=O)NS(=O)(=O)c1cnccc1N[C@H]1C[C@H]2CC[C@]1(C)C2(C)C`, in test [1], the IC50 amounted to 300 nM. For the same compound, the EC50 turned out to be 33 nM in test [2] and 450 nM in test [3]. Moreover, the Activity in test [4] is 82%.

For `CC(C)(C)c1cc(NS(=O)(=O)c2cnccc2N[C@@H]2C[C@H]3CC[C@@H]2C3)[nH]n1` (racemic), the IC50 in test [1] worked out at 250 nM. Also, the values for the EC50 in test [2] and in test [3] were 270 nM and 4000 nM, respectively. This compound also gave an Activity in test [4] of 113%.

In test [1], `CC(C)(C)c1cccc(NS(=O)(=O)c2cnccc2N[C@@H]2C[C@H]3CC[C@@H]2C3)c1` (racemic) gave an IC50 of 520 nM. Also, the EC50 in test [2] was 160 nM; in test [3], 2600 nM. In test [4], this compound gave an Activity of 102%.

In test [1], `CC(C)NC(=O)NS(=O)(=O)c1cnccc1N[C@H]1C[C@H]2CC[C@@H]1C2` (racemic) showed an IC50 of 820 nM. The values for the EC50 in test [2] and in test [3] were 98 nM and 940 nM, respectively. Besides, the Activity in test [4] came out at 86%.

The compound `CC(C)(C)NC(=O)NS(=O)(=O)c1cnccc1N[C@@H]1C[C@H]2CC[C@@H]1C2` (racemic) [listing 2 of 2 here] displayed an Activity in test [4] of 101%.

Take `CC(C)(C)NC(=O)NS(=O)(=O)c1cnccc1NCc1ccccc1`: the IC50 in test [1] is > 10000 nM. Moreover, the EC50 was 6900 nM in test [2] and 7500 nM in test [3]. The Activity in test [4] stood at 20%.
